Bioassay records as filed in PubChem BioAssay.
FGF22 binding – FGF22 (human) thermal shift binding; 340,000 tested, 1.5% active; activity (Tm shift, normalised), % at 9.99 µM; recombinant FGF22 thermal shift, SYPRO orange fluorescence; percent of sucrose octasulfate shift, DMSO zero; Q9HCT0;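 active = mean Tm shift, scaled 0 neutral to 100 positive control, at about 1.3% or above, every replicate too, limit read from the data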
Target sequence (Q9HCT0 whole entry, looked up): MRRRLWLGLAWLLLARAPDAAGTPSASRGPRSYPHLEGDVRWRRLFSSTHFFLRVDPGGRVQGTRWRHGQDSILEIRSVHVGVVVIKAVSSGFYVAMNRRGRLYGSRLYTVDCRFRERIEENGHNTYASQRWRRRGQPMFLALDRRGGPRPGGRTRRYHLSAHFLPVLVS
FN deposit inh – fibronectin deposition inhibition | inhibition, % at 12.6 µM | 350,000 tested, 0.086% active | AH1F fibroblasts, Alexa488-fibronectin deposition fluorescence, overnight;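 active = mean inhibition across replicates of 30% or more, regardless of how many single replicates reach that level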;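 note: positive control wells lacked labelled fibronectin entirely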
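Assay system: AH1F fibroblasts assembling fluorescent fibronectin matrix; Amount: 10000 AH1F cells per well; Buffer or medium: DMEM, 2% serum; Probe or stimulus: Alexa488-fibronectin, 24 nM final in well; Doses: single compound dose, delivered by pin transfer; Incubation: 1 h adhesion, overnight exposure; Measured by: fluorescence 485/525 nm; Read-out: fibronectin deposition inhibition.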
PGC1a acetyl inh – lowers PGC1a acetylation signal in U2OS cells. 350,000 tested, 0.17% active. AlphaScreen anti-acetyl-lysine; with virally co-expressed GCN5 acetyltransferase. inhibition, % at 15.6 µM;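 active = every replicate shows inhibition of at least 40%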;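 note: 0% = neutral control wells and 100% = positive control wells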
ERAP1 inh – blocks human ERAP1 aminopeptidase activity; Q9NZ08; recombinant ERAP1, Leu-AMC fluorescence, 60 min; inhibition, % at 10.7 µM; 340,000 tested, 0.15% active; AID 652197;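 active = mean replicate inhibition of at least 30%, or all replicates individually reaching that 30% level; inactive = mean below 30% and not every replicate reaching it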;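 note: 0% = neutral control wells and 100% = L-leucinethiol positive control wells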
SIRT5 block – inhibitors of human sirtuin-5 desuccinylase; Q9NXA8; Purified SirT5, succinyl-peptide AMC, trypsin-coupled fluorescence; AID 652115; inhibition, % at 15 µM; 330,000 tested, 1.1% active; in the data active = inhibition above about 15%
Target sequence (Q9NXA8 whole entry, looked up): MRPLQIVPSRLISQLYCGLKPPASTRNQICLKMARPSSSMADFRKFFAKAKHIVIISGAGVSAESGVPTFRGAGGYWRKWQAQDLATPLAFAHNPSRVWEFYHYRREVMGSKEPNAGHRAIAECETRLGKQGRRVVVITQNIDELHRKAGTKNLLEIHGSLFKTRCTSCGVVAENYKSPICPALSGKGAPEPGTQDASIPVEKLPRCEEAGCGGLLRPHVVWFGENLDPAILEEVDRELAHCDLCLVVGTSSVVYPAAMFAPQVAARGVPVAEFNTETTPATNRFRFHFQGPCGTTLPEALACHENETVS
Numbers without * were called inactive; . = not tested or not shown. Only some compounds are listed: those with a hit (about 2.2% of all), similar ones and a draw of the others.

SMILES | FGF22 binding | FN deposit inh | PGC1a acetyl inh | ERAP1 inh | SIRT5 block
O=C(O)CN1C(=O)/C(=C/C=C/c2ccccc2)SC1=S | 1 | -7 | . | 4 | 2
Cc1ccc(CN2CCN(Cc3cccn3-c3ccccn3)CC2CCO)cc1 (stereo not given) | 0 | 5 | . | -4 | -6
COC(=O)C1=C(C)NC(C)=C(C(=O)OC)C1C(=O)OCC(=O)N1c2ccccc2CC1C (stereo not given) | 0 | -2 | 0 | 48* | .
COc1ccc(Cc2c(-c3cccc(Cl)c3)nc3ccc(C)cn23)c(C)c1 | 0 | 3 | -6 | 2 | 22*
Cc1nn(C)cc1NC(=O)C[C@@H]1CC[C@@H]2[C@@H](COc3ccc(NC(=O)NC(C)C)cc3C(=O)N2C)O1 | 0 | -8 | 2 | 0 | -7
C[C@@H]1CN([C@H](C)CO)C(=O)CCCn2nncc2CO[C@H]1CN(C)C(=O)Nc1cccc2ccccc12 | 0 | 0 | 10 | 0 | 76*
CC(=O)c1ccc(NC(=O)c2cc(Cl)nc3ccccc23)cc1 | 43* | -8 | . | 1 | -1
C[C@H](CO)N1C[C@H](C)[C@@H](CN(C)CC2CCCCC2)OCCCC[C@H](C)Oc2ccc(NC(=O)Nc3cccc4ccccc34)cc2C1=O | 1.5* | . | 2 | -1 | -1
CC(C)OCC(O)CN1CCC(Cc2ccccc2)CC1 (stereo not given) | 0 | 0 | -4 | -2 | 1
CCOc1ccccc1NC(=S)N(CCC(C)C)C1CCN(C(C)=O)CC1 | 0 | 11 | -1 | . | 19*
O=C(Nc1cccc(O)c1)c1cnn2cccnc12 | 0 | . | -3 | 1 | -1
O=C(NCCC1=CCCCC1)C(=O)NCC1OCCCN1S(=O)(=O)c1cc(F)ccc1F (stereo not given) | 0 | 1 | 0 | 12 | -2
CC(C)CC#Cc1ccc2c(c1)O[C@H](CN(C)C(=O)NC1CCCC1)[C@H](C)CN([C@H](C)CO)S2(=O)=O | 0 | 3 | 1 | 1 | 13*
COc1cccc(CNC(=O)[C@@H]2CCCN2)c1 | 0 | -2 | . | -2 | 25*
CO[C@H]1CN(C)C(=O)c2ccc(NC(=O)C3CCCC3)cc2OC[C@@H](C)N(S(C)(=O)=O)C[C@@H]1C | 0 | -3 | -7 | . | 2
C[C@H]1CN([C@@H](C)CO)C(=O)Cc2cc(NC(=O)Cn3cnnn3)ccc2O[C@@H]1CN(C)Cc1ccc(C(=O)Nc2ccccc2N)cc1 | 0 | . | -4 | 2 | .
COC(=O)c1ccc(CNC(=O)/C=C/[C@H]2O[C@@H](n3cc(C)c(=O)[nH]c3=O)C[C@@H]2O)cc1 | 0 | -7 | 7 | 2 | 21*
C[C@@H]1CCCCO[C@@H](CN(C)Cc2ccccc2)[C@@H](C)CN([C@H](C)CO)C(=O)c2cc(NC(=O)c3ccncc3)ccc2O1 | 0 | -9 | 17 | 0 | 3
CCOC(=O)C1=NOC(CNC(=O)c2ccccc2Cl)C1 (stereo not given) | 0 | . | -2 | -3 | -2
CCOc1ncccc1C(=O)Nc1nnc(C2CC2)s1 | 44* | 4 | . | -2 | -7
O=C(Cn1cc(C(F)(F)F)ccc1=O)Nc1ccc2c(c1)OCO2 | 43* | 8 | 1 | 0 | .
CCOC(=O)c1sc2nc(OCCN3CCOCC3)cc(C)c2c1N | 0 | 8 | . | 1 | 17*
COCC(=O)N(C)C[C@@H]1Oc2ncc(-c3ccc(F)cc3)cc2C(=O)N([C@H](C)CO)C[C@H]1C | 0 | . | -7 | -2 | 5
CN(C)/C=C/C(=O)c1cccc(Cl)c1 | . | . | 4 | . | .
C=CCSc1nnc(NC(=O)c2cn(CC)c3nc(C)ccc3c2=O)s1 | 0 | 7 | 3 | -4 | 20*
SMILES | FGF22 binding | FN deposit inh | PGC1a acetyl inh | ERAP1 inh | SIRT5 block
O=C(Nc1ccccc1[N+](=O)[O-])c1cc(S(=O)(=O)Nc2ccccn2)ccc1Cl | -1 | -3 | -5 | -3 | 0
O=C1CNC(=O)/C(=C\c2ccc(F)cc2)N1 | 0 | 4 | -12 | 3 | -3
COc1ccc(S(=O)(=O)N(C)C[C@H]2OCc3ccccc3-c3c(n(C)c4ccccc34)C(=O)N([C@H](C)CO)C[C@@H]2C)cc1 | 0 | 4 | -3 | 2 | -2
O=C(Nc1ccccc1F)N1C[C@H]2[C@@H](c3ccccc31)[C@@H](CO)N2C(=O)C1CCOCC1 | -1 | 7 | -8 | 5 | 7
COc1ccc(CN(C)CC(=O)Nc2ccccc2C(F)(F)F)c(OC)c1 | . | -2 | . | . | .
CCCC#Cc1ccc(CC[C@H]2O[C@H]3CC[C@H](CO)O[C@H]3C[C@@H]2n2cc(C(C)(C)O)nn2)cc1 | 0 | . | -1 | 2 | -4
O=C(NCc1ccc(F)cc1)[C@H]1[C@H](CO)[C@H]2Cn3c(cccc3=O)[C@@H]1N2C(=O)Cc1ccccn1 | 0 | . | . | 0 | -2
CCCCC(=O)Nc1cccc(C(C)O)c1 (stereo not given) | 43* | -5 | . | 2 | -7
O=C(C[C@@H]1C[C@@H]2c3cc(NC(=O)c4ccc5c(c4)OCO5)ccc3O[C@@H]2[C@@H](CO)O1)NC1CCCC1 | 0 | -19 | -12 | -2 | -1
C[C@@H]1CN([C@H](C)CO)C(=O)c2cc(NC(=O)C3CCCCC3)ccc2O[C@@H]1CN(C)Cc1ccc(Oc2ccccc2)cc1 | . | . | -5 | . | .
COc1ccc(C(=O)NNC(=O)CSc2nnc(C)n2CC2CCCO2)cc1 (stereo not given) | 44* | 2 | 17 | 2 | -3
CNC[C@@H]1OCCCC[C@H](C)Oc2ccc(NC(=O)Nc3ccc4c(c3)OCO4)cc2C(=O)N([C@@H](C)CO)C[C@@H]1C | . | . | -6 | . | .
CO[C@H]1CN(C)C(=O)c2cc(NS(=O)(=O)c3ccc(Cl)cc3)ccc2OC[C@H](C)NC[C@@H]1C | 0 | 3 | -16 | -4 | 7
CCOC(=O)C1CCN(CC(=O)N(CC(C)C)c2c(N)n(CC(C)C)c(=O)[nH]c2=O)CC1 | 44* | 3 | . | -3 | -6
COc1ccc(/C(C)=N/Nc2cccc(C(=O)O)c2)cc1OC | 0 | -5 | . | 7 | 3
COc1ccc(S(=O)(=O)Nc2ccc3c(c2)C(=O)N([C@@H](C)CO)C[C@@H](C)[C@@H](CN(C)S(=O)(=O)c2ccc(Cl)cc2)OCCCC[C@@H](C)O3)cc1 | 0 | 7 | -14 | 0 | 15*
CCCC(=O)N1CC2(CN(C(=O)C3CCC3)C2)c2c(n(C)c3cc(OC)ccc23)[C@@H]1CO | 0 | . | . | 1 | -6
CN1CCN(C(=O)[C@H]2[C@H](CO)[C@H]3Cn4c(ccc(-c5cncnc5)c4=O)[C@H]3N2CC2CCCC2)CC1 | 0 | . | . | 0 | 11
CCCNC(=O)N(C)C[C@H]1Oc2cc(C#C[C@H](C)O)ccc2S(=O)(=O)N([C@H](C)CO)C[C@H]1C | 0 | -1 | 18 | . | -4
CCOC(=O)C1CCN(C(=O)Cc2ccccc2OC)CC1 | 56* | -12 | -12 | -2 | 1
COc1ccc(NC(=O)CSc2nnc(NC(=O)c3ccccc3C(=O)O)s2)cc1 | 43* | 5 | 6 | -5 | 3
COc1ccc(NS(=O)(=O)c2cc3c4c(c2)CCN4C(=O)CC3)cc1OC | . | . | 0 | . | .
COc1cc2c3c(c1OC)-c1cc4c(cc1CC3(C#N)N(C(=O)c1ccccc1)CC2)OCO4 (stereo not given) | 43* | 1 | -2 | -3 | .
